Measured values reported in ChEMBL document CHEMBL4673308, “Synthesis and evaluation of new dinitrobenzamide mustards in human prostate cancer” (Bioorg Med Chem Lett, 2021).

What was measured:
[1] = tested on: PC-3; assay: Cytotoxicity against human PC-3 cells assessed as reduction in cell viability incubated for 2 hrs under normoxic condition followed by washed with fresh media incubated for 3 days by alamar blue assay; type: functional, cell-based
How it was run: (§1)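 Cells exposed to the mustards across a concentration range for 2 h under hypoxia (N2) or normoxia (air), then washed and incubated 3 days under normoxia. Viability was read with alamarBlue, and IC50 is reported as mean ± SEM.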

[2] = Selectivity index, ratio of IC50 for human PC-3 cells under normoxic condition to IC50 human PC-3 cells under hypoxia condition incubated for 2 hrs followed by washed with fresh media incubated for 3 days by alamar blue assay; type: functional
How it was run: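 PC-3 hypoxia selectivity is the IC50 in air divided by the IC50 under N2. Both come from the 2 h exposure, wash, 3-day normoxic incubation and alamarBlue viability readout.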

[3] = tested on: DU-145; assay: Cytotoxicity against human DU145 cells assessed as reduction in cell viability incubated for 2 hrs under hypoxic condition followed washed with fresh media incubated for 3 days by alamar blue assay; type: functional, cell-based; how it was run: as §1
[4] = Lipophilicity, logD of compound at pH 7.4 by microscale shake flask method; type: physicochemical; conditions: buffer
How it was run: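 Distribution coefficient measured at pH 7.4 and reported as mean ± SEM from two or more independent experiments, each in triplicate.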

[5] = tested on: PC-3; assay: Cytotoxicity against human PC-3 cells assessed as reduction in cell viability incubated for 2 hrs under hypoxic condition followed by washed with fresh media incubated for 3 days by alamar blue assay; type: functional, cell-based; how it was run: as §1
[6] = tested on: DU-145; assay: Cytotoxicity against human DU145 cells assessed as reduction in cell viability incubated for 2 hrs under normoxic condition followed by washed with fresh media incubated for 3 days by alamar blue assay; type: functional, cell-based; how it was run: as §1
[7] = tested on: PC-3; assay: Cytotoxicity against human PC-3 cells assessed as reduction in cell viability preincubated for 4 hrs in hypoxia and further incubated for 5 days in fresh medium by SRB assay; type: functional, cell-based

Row | SMILES | IC50 [1] | Ratio IC50 [2] | IC50 [3] | logD [4] | IC50 [5] | IC50 [6] | IC50 [7]
1 | CS(=O)(=O)OCCN(CCBr)c1c(C(=O)NCCC(=O)O)cc([N+](=O)[O-])cc1[N+](=O)[O-] | 417 µM | 10 | 56 µM | -0.71 | 41 µM | 326 µM | –
2 | CS(=O)(=O)OCCN(CCBr)c1c(C(=O)NCCO)cc([N+](=O)[O-])cc1[N+](=O)[O-] | 320 µM | 6.7 | 78 µM | 0.8 | 48 µM | 210 µM | 7.3 µM
3 | Cc1ccc(S(=O)(=O)OCCN(CCBr)c2c(C(=O)NCCC(=O)O)cc([N+](=O)[O-])cc2[N+](=O)[O-])cc1 | 460 µM | 11 | 54 µM | 1.03 | 42 µM | 363 µM | –
4 | O=C(NCCO)c1cc([N+](=O)[O-])cc([N+](=O)[O-])c1N(CCBr)CCOS(=O)(=O)C(F)(F)F | 245 µM | 5.8 | 51 µM | 0.33 | 42 µM | 470 µM | –
5 | O=C(O)CCNC(=O)c1cc([N+](=O)[O-])cc([N+](=O)[O-])c1N(CCBr)CCBr | 490 µM | 6.5 | 47 µM | 0.42 | 75 µM | 413 µM | –
6 | Cc1ccc(S(=O)(=O)OCCN(CCBr)c2c(C(=O)NCCO)cc([N+](=O)[O-])cc2[N+](=O)[O-])cc1 | 146 µM | 3.9 | 28 µM | 0.95 | 37 µM | 108 µM | –
7 | O=C(NCCO)c1cc([N+](=O)[O-])cc([N+](=O)[O-])c1N(CCBr)CCBr | 193 µM | 7.4 | 80 µM | 1.7 | 26 µM | 177 µM | –
8 | O=C(O)CCNC(=O)c1cc([N+](=O)[O-])cc([N+](=O)[O-])c1N(CCBr)CCOS(=O)(=O)C(F)(F)F | 350 µM | 3.9 | 68 µM | 0.15 | 90 µM | 480 µM | –
